Experimental data from ChEMBL document CHEMBL3407343, “Functionalized tetrahydro-1H-pyrido[4,3-b]indoles: a novel chemotype with Sirtuin 2 inhibitory activity” (Eur J Med Chem, 2015).
Values after ≈ are worked out from the molar mass of the structure shown. Active and inactive are the calls of the source. No cut-off for these calls is given here.

Tests used:
[1] = biological target: T1, NAD-dependent protein deacetylase sirtuin-2 (Homo sapiens, UniProt Q8IXJ6); assay: Inhibition of human recombinant SIRT2 assessed as deacetylation of N-acetyl lysine residue in p53 (317 to 320) after 30 mins by luciferase-mediated luminescence assay
T1 sequence (Q8IXJ6 whole entry): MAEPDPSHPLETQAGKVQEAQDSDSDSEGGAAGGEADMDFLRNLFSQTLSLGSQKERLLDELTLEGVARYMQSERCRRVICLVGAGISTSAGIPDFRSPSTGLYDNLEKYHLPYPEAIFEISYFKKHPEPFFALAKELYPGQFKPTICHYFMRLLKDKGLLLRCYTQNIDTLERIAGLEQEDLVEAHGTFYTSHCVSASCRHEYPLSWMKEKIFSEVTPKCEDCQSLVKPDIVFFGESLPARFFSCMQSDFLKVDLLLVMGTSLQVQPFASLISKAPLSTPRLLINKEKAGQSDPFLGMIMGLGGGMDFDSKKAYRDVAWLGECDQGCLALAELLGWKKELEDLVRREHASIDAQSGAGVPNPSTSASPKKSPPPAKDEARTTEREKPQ

[2] = Self-aggregation of the compound in PBS assessed as derived light scattering count rate at 10 uM at pH 7.4 (reference value: 15.5 +/- 0.4 kilocount/sec); assay type: physicochemical; conditions: buffer, pH 7.4, 10 µM
Homo sapiens [3] = organism: Homo sapiens; assay: Inhibition of protease (unknown origin) using deacetylated peptide as substrate assessed as luminescence at 10 uM after 30 mins relative to control; parameters: scale not given: the % may be the effect or the level left
Procedure, shortened: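 Counter-screen without sirtuin: compound from DMSO stock diluted in Sirt-Glo buffer, then Sirt-Glo reagent added carrying non-acetylated control peptide. DMSO was 2.5% v/v. Mixed by shaking 30 min at 25 °C, then luminescence read. Result is % of control (peptide plus reagent in vehicle) after subtracting the vehicle-only blank.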

[4] = biological target: T2, NAD-dependent protein deacetylase sirtuin-1 (Homo sapiens, UniProt Q96EB6); assay: Inhibition of human recombinant SIRT1 assessed as deacetylation of N-acetyl lysine residue in p53 (317 to 320) after 30 mins by luciferase-mediated luminescence assay
T2 sequence (Q96EB6 whole entry): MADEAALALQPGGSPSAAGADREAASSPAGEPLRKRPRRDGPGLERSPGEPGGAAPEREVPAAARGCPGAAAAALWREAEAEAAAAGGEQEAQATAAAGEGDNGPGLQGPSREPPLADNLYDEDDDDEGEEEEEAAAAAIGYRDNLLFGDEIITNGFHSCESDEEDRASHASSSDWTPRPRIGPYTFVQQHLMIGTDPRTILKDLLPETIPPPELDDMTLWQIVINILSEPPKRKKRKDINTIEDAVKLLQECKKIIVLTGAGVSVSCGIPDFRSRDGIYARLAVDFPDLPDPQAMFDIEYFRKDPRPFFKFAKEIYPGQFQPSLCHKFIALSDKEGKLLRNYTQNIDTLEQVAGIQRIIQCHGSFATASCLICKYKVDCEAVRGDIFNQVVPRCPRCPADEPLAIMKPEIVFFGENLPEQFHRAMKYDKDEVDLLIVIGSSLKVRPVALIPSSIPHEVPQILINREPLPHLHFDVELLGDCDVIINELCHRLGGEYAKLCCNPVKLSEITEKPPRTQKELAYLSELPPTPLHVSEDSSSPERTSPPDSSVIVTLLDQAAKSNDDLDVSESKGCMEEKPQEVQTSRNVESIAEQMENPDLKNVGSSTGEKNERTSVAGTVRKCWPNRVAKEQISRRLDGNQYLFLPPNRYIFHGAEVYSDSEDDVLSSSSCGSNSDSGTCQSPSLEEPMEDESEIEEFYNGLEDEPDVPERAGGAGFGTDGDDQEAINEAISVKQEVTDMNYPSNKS

[5] = biological target: T3, NAD-dependent protein deacetylase sirtuin-1 (Homo sapiens) (UniProt Q96EB6); assay: Inhibition of human recombinant SIRT1 assessed as deacetylation of N-acetyl lysine residue in p53 (317 to 320) at 10 uM after 30 mins by luciferase-mediated luminescence assay relative to control
T3 sequence (whole entry): T2 sequence (Q96EB6 whole entry)
Procedure, shortened: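 Recombinant human SIRT1 at 0.1 unit/well, with the enzyme amount chosen from the mid-linear range of a signal-to-noise titration, in Sirt-Glo buffer. Serially diluted inhibitor in DMSO covers a 10^3-fold range, with 2.5% DMSO final. The single-point screen is at a fixed 10 µM. Enzyme and inhibitor were agitated 30 min at 25 °C, then Sirt-Glo reagent added and shaken another 30 min at 25 °C before luminescence was read. Activity is % of the enzyme-only control after blank subtraction. IC50 comes from a sigmoidal fit of % activity against log concentration, run in triplicate across ≥2 independent experiments.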

[6] = Solubility of the compound in phosphate buffer at pH 7.4 at 25 degC by turbimetric method; assay type: physicochemical
Procedure, shortened: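 Turbidimetric solubility. Compound from DMSO stock was added to phosphate buffer pH 7.4 at 1–50 µM final, with 1% v/v DMSO. Plate shaken 30 min at 25 °C and absorbance read at 620 nm. Solubility is assigned to the concentration range where absorbance rises two-fold or more, from 3 separate determinations.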

[7] = Self-aggregation of the compound in PBS assessed as derived light scattering count rate at 1 uM at pH 7.4 (reference value: 15.5 +/- 0.4 kilocount/sec); assay type: physicochemical; conditions: buffer, pH 7.4, 1 µM
Homo sapiens [8] = organism: Homo sapiens; assay: Selectivity ratio of IC50 for human recombinant SIRT1 to IC50 for human recombinant SIRT2
[9] = Self-aggregation activity of the compound in PBS assessed as derived light scattering count rate at 25 uM at pH 7.4 (reference value: 15.5 +/- 0.4 kilocount/sec); assay type: physicochemical; conditions: buffer, pH 7.4, 25 µM
[10] = Self-aggregation of the compound in PBS assessed as derived light scattering count rate at 250 uM at pH 7.4 (reference value: 15.5 +/- 0.4 kilocount/sec); assay type: physicochemical; conditions: buffer, pH 7.4, 250 µM
[11] = Cytotoxicity against human IMR90 cells assessed as cell viability after 72 hrs by MTS assay; assay type: cell-based; conditions: IMR-90, 72 h

Row | SMILES | IC50 [1] [µM] | Activity [2] [kC/sec] | Activity (Homo sapiens [3]) [%] | IC50 [4] [µM] | inhibition [5] | Activity [7] [kC/sec] | also measured
1 | CN1CCc2[nH]c3ccc(-c4ccc(S(C)(=O)=O)cc4)cc3c2C1 | > 250 | – | – | – | – | – | –
2 | CCCCCCCCn1c2c(c3cc(-c4cccc(C)c4)ccc31)CN(C)CC2 | 6.2 | 178 | 98.6 | 21 | 66.4% | 17.9 | solubility kinetic [6]: 3.1 µM (≈ 1.2 µg/mL)
3 | CC(C)=CCn1c2c(c3cc(-c4cccc(C)c4)ccc31)CN(Cc1ccc(O)cc1)CC2 | – | – | – | – | inactive | – | –
4 | CCCCn1c2c(c3cc(-c4ccc(S(C)(=O)=O)cc4)ccc31)CNCC2 | 20 | – | 98.6 | – | inactive | – | –
5 | CCCCCCCCn1c2c(c3cc(-c4cccc(C)c4)ccc31)CN(Cc1ccccc1)CC2 | 8.2 | 769 | 99 | > 100 | < 5% | 32 | –
6 | CCCCCCCCn1c2c(c3cc(-c4ccc(S(C)(=O)=O)cc4)ccc31)CN(C)CC2 | 6 | 130.7 | 97.8 | > 250 | 12.8% | 17 | solubility kinetic [6]: 3.1 µM (≈ 1.4 µg/mL); Ratio IC50 (Homo sapiens [8]): > 40
7 | CCCCCCCCn1c2c(c3cc(-c4cnc(N)nc4)ccc31)CN(CC)CC2 | – | – | – | – | inactive | – | –
8 | CCCCCCCCn1c2c(c3cc(-c4ccnc(F)c4)ccc31)CNCC2 | – | – | – | – | 1.1% | – | –
9 | CCCCCCCCn1c2c(c3cc(-c4cnc(N)nc4)ccc31)CNCC2 | 11.8 | 137 | 96.3 | 38 | 2.4% | 16.1 | solubility kinetic [6]: 6.3 µM (≈ 2.38 µg/mL)
10 | O=C(OCc1ccccc1)c1ccccc1 [BENZYL BENZOATE] | – | – | – | – | – | – | Activity [9]: 76 kC/sec; Activity [10]: 1148 kC/sec
11 | Cc1cccc(-c2ccc3[nH]c4c(c3c2)CNCC4)c1 | 100 | – | – | – | – | – | –
12 | Cc1cccc(-c2ccc3[nH]c4c(c3c2)CN(C)CC4)c1 | 83 | – | – | – | – | – | –
13 | CCCCCCCCn1c2c(c3cc(F)ccc31)CN(C)CC2 | – | – | – | – | inactive | – | –
14 | CCCCn1c2c(c3cc(-c4cccc(C)c4)ccc31)CNCC2 | 96 | – | – | – | inactive | – | –
15 | CCCCCCCCn1c2c(c3cc(-c4cccc(C)c4)ccc31)CNCC2 | 10.1 | – | – | 20 | 5.1% | – | Ratio IC50 (Homo sapiens [8]): 2
16 | CN1CCc2[nH]c3ccc(-c4cnc(N)nc4)cc3c2C1 | > 250 | – | – | – | – | – | –
17 | CCCCCCCCn1c2c(c3cc(-c4ccc(S(C)(=O)=O)cc4)ccc31)CN(C(N)=O)CC2 | 4 | 29 | 98.6 | 28 | 51.8% | 15.6 | IC50 [11]: 14.5 µM; solubility kinetic [6]: 1.6 µM (≈ 0.771 µg/mL)
18 | CCCCCCCCn1c2c(c3cc(-c4cccc(C)c4)ccc31)CN(C(C)C)CC2 | 11.2 | 558 | 100 | 26 | 2.4% | 27 | solubility kinetic [6]: 1.6 µM (≈ 0.667 µg/mL)
19 | CCCCCCCCn1c2c(c3cc(-c4ccnc(F)c4)ccc31)CN(C(N)=O)CC2 | – | – | – | – | inactive | – | –
20 | CCCCCCCCn1c2c(c3cc(-c4cnc(N)nc4)ccc31)CN(C(=O)OCC)CC2 | – | – | – | – | inactive | – | –
21 | CCCCCCCCn1c2c(c3cc(-c4cnc(N)nc4)ccc31)CN(S(C)(=O)=O)CC2 | – | – | – | – | inactive | – | –
22 | CCCCCCCCn1c2c(c3cc(F)ccc31)CN(Cc1ccc(O)cc1)CC2 | – | – | – | – | inactive | – | –
23 | CCCCn1c2c(c3cc(-c4cnc(N)nc4)ccc31)CNCC2 | > 100 | – | – | – | inactive | – | –
24 | CCCCCCCCn1c2c(c3cc(-c4cnc(N)nc4)ccc31)CN(CCO)CC2 | – | – | – | – | inactive | – | –
25 | CCCCCCCCn1c2c(c3cc(-c4cnc(N)nc4)ccc31)CN(C(C)C)CC2 | 20 | 137 | – | 56 | 15.3% | 16.8 | –
26 | CCCCCCCCn1c2c(c3cc(-c4cnc(N)nc4)ccc31)CN(C)CC2 | 17.9 | 24 | 98.7 | > 100 | inactive | 15.8 | –
27 | CCCCCCCCn1c2c(c3cc(-c4cccc(C)c4)ccc31)CN(C(=O)OCC)CC2 | – | – | – | – | inactive | – | –
28 | CCCCCCCCn1c2c(c3cc(-c4cnc(N)nc4)ccc31)CN(C(N)=O)CC2 | 14 | – | – | 63 | inactive | – | –
29 | CCCCCCCCn1c2c(c3cc(-c4cccc(C)c4)ccc31)CN(Cc1ccc(O)cc1)CC2 | – | – | – | – | inactive | – | –
30 | CCCCCCCCn1c2c(c3cc(-c4cccc(C)c4)ccc31)CN(C(N)=O)CC2 | 7.8 | 541 | 97.1 | > 100 | inactive | 19 | –
